Values joined by “and” are separate entries in the source; they are usually repeats but may differ in a detail not shown here. Identical values can stand only once. Out of some 350,000 compounds screened, about 300 (0.086%) were called active. Only a selection was taken, and actives are over-represented in it overall. A number with no mark means an inactive call.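 Rule for the calls: active = mean inhibition across replicates of 30% or more, regardless of how many single replicates reach that level; inconclusive = mean under 30% yet at least half of replicates reach 30%; inactive = the rest.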
Experiment: inhibitors of fibronectin matrix deposition, primary screen, AH1F cells, Alexa488-fibronectin fluorescence, plate reader (AID 743247);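 note: positive control wells lacked labelled fibronectin entirely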
Settings: AH1F fibroblasts, overnight, at 12.6 µM, hits give high values
Method in brief: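 Material: AH1F fibroblasts assembling fluorescent fibronectin matrix; amount: 10000 AH1F cells/well; medium: DMEM, 2% serum; reagent: Alexa488-fibronectin, 24 nM final in well; dosing: single compound dose, delivered by pin transfer; incubation: 1 h adhesion, overnight exposure; detection: fluorescence after three HBSS washes, excitation 485 nm, emission 525 nm; measure: fibronectin deposition inhibition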

Going from COc1ccc(-c2ccccc2[C@H]2[C@@H](CO)N(C(=O)c3cccnc3)[C@H]2C#N)cc1 to N#C[C@H]1[C@H](c2ccccc2-c2ccc(F)cc2)[C@H](CO)N1C(=O)Cc1ccncc1, the inhibition falls from 0.791% to -14.3%.

Compared with COc1cccc(C(=O)Nc2ccc3c(c2)C(=O)N(C)[C@H]2CC[C@@H](CC(=O)N[C@H](C)c4ccccc4)O[C@H]2CO3)c1, CN1C(=O)c2cc(NC(=O)c3cccs3)ccc2OC[C@H]2O[C@@H](CC(=O)NCC3CC3)CC[C@@H]21 is lower in inhibition: 1.83% for the first, -3.33% for the second.

Going from CS(=O)(=O)Nc1ccc2c(c1)[C@H]1C[C@@H](CC(=O)N3CCOCC3)O[C@@H](CO)[C@H]1O2 to CN(C)C(=O)C[C@H]1C[C@H]2c3cc(NC(=O)Nc4ccccc4F)ccc3O[C@H]2[C@@H](CO)O1, the inhibition falls from -0.107% to -8.8%.

Going from C[C@@H]1CC=CC[C@@H](c2ccccc2)NC(=O)[C@@H](Cc2ccccc2)N(C)C(=O)c2ccccc2O1 (mixture of isomers) to C[C@@H]1C(=O)N[C@H](c2ccc3c(c2)OCO3)CC=CC[C@H](C)Oc2ccccc2C(=O)N1C (mixture of isomers), the inhibition falls from 15.9% to -8.64%.

Compared with COc1cccc(NC(=O)Nc2ccc3c(c2)OC[C@@H](C)NC[C@@H](C)[C@H](OC)CN(C)C3=O)c1, CO[C@H]1CN(C)C(=O)c2ccc(NC(C)=O)cc2OC[C@@H](C)N(C(=O)c2ccncc2)C[C@@H]1C is lower in inhibition: -4.31% for the first, -5.05% for the second.

First: CCCN1[C@H](CO)[C@H](c2ccc(C#CC3CCCCC3)cc2)[C@@H]1CNC(=O)C1CC1
Second: O=C(c1cnccn1)N1CC(=O)N2[C@H](C1)[C@@H](c1ccc(C#CC3CCCC3)cc1)[C@@H]2CO
The inhibition of the first is lower: -11.7% for the first, 0.368% for the second.

Compared with COc1ccc(S(=O)(=O)N(C)C[C@@H]2Oc3ccc(NC(=O)Nc4cccc5ccccc45)cc3C(=O)N([C@H](C)CO)C[C@H]2C)cc1, CC(C)NC(=O)N(C)C[C@@H]1OCCCC[C@H](C)Oc2ccc(NC(=O)Nc3ccccc3)cc2C(=O)N([C@H](C)CO)C[C@@H]1C is lower in inhibition: 9.82% for the first, 1.11% for the second.

Going from COc1ccc2c3c(n(C)c2c1)[C@H](CO)N(Cc1ccc(F)cc1)CC31CCN(C)CC1 to COc1ccc2c3c(n(C)c2c1)[C@H](CO)N(C(C)=O)CC31CN(Cc2ccc(Cl)cc2)C1, the inhibition rises from 8.27% to 9.57%.

Compared with O=C(CCN1CCN(C/C=C/c2ccccc2)CC1)Nc1ccccc1Cl, NC(=O)C1(Nc2ccccc2Cl)CCCC1 is lower in inhibition: 15.1% for the first, -0.504% for the second.

Compared with COc1ccc(S(=O)(=O)N2C[C@@H](O)COC[C@H]3O[C@@H](CC(=O)NCCN4CCCCC4)CC[C@@H]32)cc1, COc1ccc(S(=O)(=O)Nc2ccc3c(c2)C(=O)N(C)C[C@@H](OC)[C@H](C)CN(C(=O)NC(C)C)[C@H](C)CO3)cc1 is higher in inhibition: -7.51% for the first, 6.84% for the second.

First: CC(=O)N1C[C@@H]2C(c3ccccc3)[C@@H](C1)N2C(=O)NC(C)C (stereo partly drawn)
Second: CC(=O)N1[C@H](CO)[C@H](c2ccccc2)[C@H]1CN(C(=O)c1ccccc1F)C(C)C
The inhibition of the first is lower: -6.49% for the first, -2.39% for the second.

Compared with O=C(NCc1ccc(F)cc1)[C@@H]1[C@@H](CO)[C@@H]2Cn3c(cccc3=O)[C@@H]2N1C(=O)c1cccnc1, Cc1cccc(S(=O)(=O)N2CC[C@@H]3[C@H]2c2cc(C#Cc4ccccc4F)ccc2N[C@@H]3CO)c1 is higher in inhibition: 12.8% for the first, 15.8% for the second.

First: C[C@H]1CN([C@@H](C)CO)C(=O)c2cccc(NC(=O)CCCCCC(=O)Nc3ccccc3N)c2O[C@@H]1CN(C)C(=O)NC1CCCCC1
Second: C[C@@H]1CCCCO[C@H](CN(C)C(=O)CCCN(C)C)[C@@H](C)CN([C@@H](C)CO)C(=O)c2cc(NC(=O)c3ccncc3)ccc2O1
The inhibition of the first is higher: 17% for the first, -3.34% for the second.

Compared with COc1ccc(Nc2nc(N)nc(CSC(=S)N3CCC(C)CC3)n2)cc1, CCOC(=O)C1CCCN(Cc2nc(N)nc(Nc3ccc(C)cc3)n2)C1 (stereo not drawn) is lower in inhibition: 4.46% for the first, -4.21% for the second.

Going from CC(C)[C@@H]1COCc2cn(nn2)CC[C@@H](C)C(=O)N1 to C=C(C)C[C@H]1CCn2cc(nn2)COCCNC1=O, the inhibition falls from -0.112% to -4.67%.

Compared with CCCNC(=O)Nc1ccc2c(c1)C(=O)N(C)C[C@@H](OC)[C@@H](C)CN(Cc1ccccn1)[C@@H](C)CO2, CCCC(=O)Nc1ccc2c(c1)OC[C@H](C)N(C(=O)CC)C[C@H](C)[C@@H](OC)CN(C)C2=O is lower in inhibition: 0.86% for the first, -4.46% for the second.

First: CC(C)NC(=O)N(C)C[C@H]1Oc2ccc(N)cc2CC(=O)N(C)C[C@H]1C
Second: CNC[C@H]1Oc2ccc(NC(=O)NC(C)C)cc2C(=O)N(C)C[C@@H]1C
The inhibition of the first is higher: 3.3% for the first, -10.1% for the second.

Compared with N#Cc1ccc(-c2ccc(C3[C@@H]4CN(S(=O)(=O)c5cccc(Cl)c5)C[C@H]3N4)cc2)cc1 (stereo partly drawn), O=C1N[C@H](Cc2ccccc2)COCc2cn(nn2)CC[C@@H]1Cc1ccc(-c2ccccc2)cc1 is higher in inhibition: -6.82% for the first, 7.74% for the second.

Compared with C[C@H](CO)N1C[C@H](C)[C@@H](CN(C)C(=O)C2CC2)Oc2ncc(C#CC(C)(C)O)cc2C1=O, CNC[C@H]1Oc2ncccc2C(=O)N(C)C[C@@H]1C is higher in inhibition: -19.9% for the first, 3.59% for the second.

In the case of C[C@@H]1CN([C@H](C)CO)C(=O)c2c(c3ccccc3n2C)-c2ccccc2CO[C@@H]1CN(C)Cc1ccccc1C(F)(F)F, the inhibition is reported as 3.35%.

With O=C(Nc1ccc(C(F)(F)F)cc1)N1[C@@H]2CNC[C@H]1C2c1ccc(-c2ccncc2)cc1 (stereo partly drawn) the inhibition was -4.68% and -6.18%.
In the case of O=C(Nc1ccccc1Cl)/C(Cl)=C(\Cl)S(=O)c1ccccc1 (stereo not drawn), the inhibition is reported as 41.6% (active).
With CCOC(=O)c1cnc(SCc2nc(N)nc(Nc3ccc(OC)cc3)n2)nc1N the inhibition was 14.2% (active).
With CCCNC(=O)N1[C@@H]2CNC[C@H]1C2c1ccc(-c2cccc(C)c2)cc1 (stereo partly drawn) the inhibition was -3.69% and -7.75%.

Reference: PubChem BioAssay AID743247 (Broad Institute, 2014)
